How the values were obtained:
[1] = test system: Staphylococcus epidermidis; assay: The compound was tested for its antibacterial activity against Staphylococcus epidermidis.; format: functional, organism-based
[2] = Half-life was determined; format: ADME; conditions: human
Outline: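 Deformylated intermediate cyclizes to diketopiperazine, releasing FdU. Followed by C18 HPLC at 214 nm after PDF treatment in 20 mM sodium phosphate pH 7.4. First-order fit of ln(A0/A) versus time; half-life taken from the fit.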

Escherichia coli [3] = assay: Compound was tested for its antibacterial activity against Escherichia coli BL21(DE3) cells in luria broth; format: functional, organism-based
[4] = test system: Staphylococcus epidermidis; assay: Compound was tested for its antibacterial activity against Staphylococcus epidermidis; format: functional, organism-based
Escherichia coli [5] = assay: The compound was tested for activation by purified Escherichia coli PDF in vitro by measuring deformylation at pH 7.4; format: functional
Outline: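 Purified E. coli PDF added to prodrug (~1 mM) in 20 mM sodium phosphate pH 7.4. Aliquots taken over time and quenched with equal volume 100 mM TFA. Analysed by C18 HPLC at 214 nm; kcat/KM derived from deformylation to intermediate.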

Escherichia coli [6] = assay: The compound was tested for its antibacterial activity against Escherichia coli BL21(DE3) cells in luria broth; format: functional, organism-based

IC50 [1]	half-life [2]	IC50 (Escherichia coli [3])	IC50 [4]	IC50 (Escherichia coli [6])	SMILES	k cat/Km (Escherichia coli [5])
50 µM	51.1 min	> 100 µM	~50 µM		CSCC[C@H](NC=O)C(=O)NC(C)(C)C(=O)OCC1OC(n2cc(F)c(=O)[nH]c2=O)CC1O (some centres not stated)	28900 M⁻¹ s⁻¹
	15.2 min			> 100 µM	CSCC[C@H](NC=O)C(=O)N1CCC[C@@H]1C(=O)OCC1OC(n2cc(F)c(=O)[nH]c2=O)CC1O (some centres not stated)	
	4.68 min			> 100 µM	CSCC[C@H](NC=O)C(=O)N1CCC[C@H]1C(=O)OCC1OC(n2cc(F)c(=O)[nH]c2=O)CC1O (some centres not stated)	
	2.07 min			> 100 µM	CSCC[C@H](NC=O)C(=O)N(C)[C@@H](CC(C)C)C(=O)OCC1OC(n2cc(F)c(=O)[nH]c2=O)CC1O (some centres not stated)	1650 M⁻¹ s⁻¹

— ChEMBL document CHEMBL1133127, “Activation of antibacterial prodrugs by peptide deformylase” (Bioorg Med Chem Lett, 2000)
